AHR activator = human AHR activation | P35869 | AHR-responsive luciferase reporter cells, luminescence | activation, % at 5 µM | 2.5% of 320,000 active | AID 2796; in the data active = activation above about 47%;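 note: 0% = vehicle wells and 100% = reference agonist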
Tb MetRS inh = blocks T. brucei methionyl-tRNA synthetase activity. purified T. brucei MetRS, ATP depletion, Kinase-Glo luminescence. inhibition, % at 11.9 µM. 0.4% of 360,000 active. AID 624268;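 active = inhibition above a per-plate cutoff of the control wells' mean inhibition plus 3 SD, cut at about 5.5% in these data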;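 note: 0% = DMSO wells median and 100% = median of wells with control inhibitor compound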
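Test system – parasite MetRS enzyme · Reagent – substrates ATP, L-methionine and bulk Escherichia coli tRNA · Doses – 11.9 µM compound single dose, 0.9% DMSO · Times – 15 min enzyme-compound preincubation, 2 h reaction, 10 min detection, 25 °C · Signal – Kinase-Glo luminescence, ATP depletion format · Controls – DMSO-only wells as low control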
AI-2 QS modul = modulators of Vibrio harveyi AI-2 quorum sensing system; Vibrio harveyi JMH597 AI-2 luminescence/OD600 ratio, 9 h; active compounds read low; strain lacks LuxN and CqsS sensors; 0 = neutral-control median; activity change, % at 7.5 µM; 0.4% of 300,000 active; in the data active = activity change below about -75%, passing the limit was not always enough;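 note: luminescence divided by OD600 gain over 9 h not by final OD600 alone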
MsrA act = activates bovine MsrA enzyme; activation, % at 10.6 µM; 0.3% of 360,000 active; purified bovine MsrA, absorbance read-out; in the data active = activation above about 7.5%;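 note: 0% = vehicle and 100% = reference activator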
m5-HT2A agonist = agonists of mouse serotonin 5-HT2A receptor (HTR2A) | P35363 | CHO-K1 mHTR2A beta-arrestin complementation, luminescence; percent of 30 µM serotonin response | activation, % at 7.6 µM | 0.66% of 360,000 active | AID 624169;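 active = activation above a run cutoff, the mean activation of all tested compounds plus 3 SD, cut at about 14% in these data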;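 note: 0% = plate median of compound wells and 100% = 30 µM serotonin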
MsrA inhibitor = bovine MsrA inhibition. AID 651718. purified bovine MsrA, absorbance read-out. 0.75% of 360,000 active. inhibition, % at 15.5 µM;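 note: 0% = vehicle wells with enzyme and 100% = reference inhibitor wells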
MOR ag counter = counter-screen for mouse HTR2A agonists: human mu opioid receptor agonists; 5.3% of 2,300 active; AID 624380; U2OS OPRM1 beta-arrestin PathHunter, luminescence; DMSO 0%, DAMGO 9.3 µM 100%; activation, % at 9.3 µM; shares compounds with m5-HT2A agonist;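 active = mean activation above the mean of DMSO-only wells plus 3 SD, cut at about 0.5% in these data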
HTR2A ag conf = mouse HTR2A agonism confirmed; shares compounds with m5-HT2A agonist; 19% of 2,300 active; AID 624381; activation, % at 7.6 µM; CHO-K1 PathHunter beta-arrestin recruitment, luminescence; DMSO 0%, 30 µM serotonin 100%;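 active = mean activation across triplicates above the hit threshold derived in the original primary screen, cut at about 15% in these data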
MsrA conf = bovine MsrA inhibition, confirmed | shares compounds with MsrA inhibitor | purified bovine MsrA, absorbance read-out | inhibition, % at 15.5 µM | 41% of 2,300 active;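 note: coupled to thioredoxin reductase with NADPH and selenocystamine and DMSO as substrate; 0% = vehicle only and 100% = full effect of reference inhibitor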
Starred values were filed as active, the others as inactive; . = not tested or not shown. This is a sample that favours compounds with a hit; in the whole collection about 4.4% have one here. Cut-off read from the data, not from the text of the source, unless noted: active = inhibition above about 4.5%; inactive = the rest.

SMILES	AHR activator	Tb MetRS inh	AI-2 QS modul	MsrA act	m5-HT2A agonist	MsrA inhibitor	MOR ag counter	HTR2A ag conf	others
CSc1ccc(/C=C(\NC(=O)c2ccco2)C(=O)N2CCCCC2)cc1	.	0	18	-9	4	2	.	.
O=C(/C=C/c1ccc([N+](=O)[O-])cc1)c1cccs1	0	0	10	-3	-4	1	.	.
COc1cccc(C(=O)N2CCC[C@@H]2C(=O)N2CCC[C@H]2C(=O)NCc2ccccc2)c1	.	.	.	.	.	0	.	.
COCCN(Cc1ccccc1)C(=O)c1ccc(C(=O)c2ccccc2)cc1	-1	0	.	-5	22*	1	0	-2
CCOC(=O)N1CCC(N(C(=O)Nc2ccc(Cl)c(Cl)c2)C(C)CC)CC1 (centres undefined)	0	-1	14	-2	16*	-1	0	-2
COc1ccc(CC(=O)Nc2cc(C)on2)cc1OC	1	0	-5	-1	15*	0	-1	-2
COc1ccc(C(=O)NNC2=CC(=O)CC(C)(C)C2)cc1	0	0	13	-5	19*	1	-1	1
COc1ccc(NC(=O)C2=CC=CN3CCS(=O)(=O)N=C23)c(OC)c1	7	0	.	-7	12	3	.	.
COc1cc2c(cc1OC)C(c1ccc(-c3cc(Cl)ccc3Cl)o1)=NCC2	20	0	34	-3	-8	.	.	.
COc1ccc(CC(=O)Nc2ccc(-c3noc(-c4ccccc4OC)n3)cc2)cc1	-4	-1	41	-5	18*	0	3.0*	10
CC(C)(C)c1ccc(C#C[C@@H]2C=C[C@H](O)[C@@H](COC(=O)Nc3ccccc3)O2)cc1	.	.	.	.	.	0	.	.
CC1(/[N+]([O-])=C\c2ccccc2F)CCCCC1=O (centres undefined)	-1	0	10	-1	16*	1	0	-1
Cc1cc(C)nc(SCc2cn3c(C)cccc3n2)n1	4	-1	16	-2	3	1	.	.
CCCCc1cn([C@@H](CCCCNC(=O)OC(C)(C)C)C(=O)N2CCN(C(=O)OC(C)(C)C)CC2)nn1	1	0	12	-6	16*	-1	-1	-1
CCOc1ccccc1NC(=O)CCN1CCN(S(=O)(=O)c2ccc(Br)cc2)CC1	5	-2	-1	-13	17*	-2	0	1
O=C1N/C(=N/O)S/C1=C\c1ccccc1-n1cccn1	2	0	23	-5	16*	4.7*	0	0	MsrA conf=3
Cc1ccsc1C(=O)N1CCC1(C)C(=O)NCC(C)(C)C (centres undefined)	.	-1	.	-4	-2	-1	.	.
COc1ccc(CC(=O)NNc2ncnc3c2cnn3-c2ccc(C)cc2)cc1	3	-1	-10	-4	4	0	.	.
COc1ccc(N=C2C(=Nc3ccc(OC)cc3)N(c3ccc(OC)cc3)C(=S)N2c2ccccc2)cc1	2	0	9	-3	16*	1	-1	-3
COc1cc(C(=O)Nc2cccc(-c3nncn3C)c2)cc(OC)c1OC	11	-1	21	-5	15*	1	-1	-4
CCNC(=O)CCS(=O)(=O)c1ccc2ccccc2c1	-1	-1	8	-3	16*	0	0	-3
COc1ccc(CCNC(=O)c2cc3cc(F)ccc3nc2C)cc1OC	11	-1	15	-3	1	0	.	.
Nc1nc(F)nc2c1ncn2[C@@H]1O[C@H](CO)[C@@H](O)[C@H]1O	-5	-1	18	-8	20*	-1	0.9*	11
O=C(O)CCC(=O)N1CCN(c2nc3ccccc3s2)CC1	-2	0	10	-3	45*	0	0	12
Cc1[nH]c(-c2ccc(F)cc2)cc1C(=O)N1CCN(c2cccc(Cl)c2)CC1	.	0	20	-2	-12	2	.	.
SMILES	AHR activator	Tb MetRS inh	AI-2 QS modul	MsrA act	m5-HT2A agonist	MsrA inhibitor	MOR ag counter	HTR2A ag conf	others
Cc1cccc(-c2noc(Cc3ccc(Cl)cc3)n2)c1	15	-1	-64	-3	-2	1	.	.
CCNc1nc(NC(C)C)nc(SCCOC(=O)c2ccccc2)n1	3	0	20	1	-1	0	.	.
CSc1cccc(NC(=O)c2cc(S(=O)(=O)N3CCc4ccccc43)cn2C)c1	22	-1	21	1	-5	2	.	.
CCOC(=O)CCCNC(=O)COc1ccccc1C#N	-3	0	24	0	19*	1	0	10
C=CCn1c(SCC(=O)N2CCN(C(=O)OCC)CC2)nc2c([nH]c3ccccc32)c1=O	.	0	.	0	1	0	.	.
Cc1ccc(Nc2ccc([N+](=O)[O-])nc2[N+](=O)[O-])cc1	2	-1	16	-7	15*	5.3*	0	-4	MsrA conf=5.0*
COC(=O)C1=C(CS(=O)(=O)c2cc(Cl)ccc2OC)NC(=O)NC1c1ccc(O)c(OC)c1 (centres undefined)	2	0	23	-4	15*	0	-1	1
Cc1cc2c(=O)[nH]c(N)nc2[nH]1	.	0	.	-3	16*	1	0	1
COc1cc(OC)cc(-c2c(C#Cc3ccsc3)c3cc(-c4cccc5[nH]cc(C=O)c45)ccc3n2C)c1	12	0	.	-11	21*	4.9*	-1	-2	MsrA conf=3
CN(C)c1ccc(C(=O)c2ccccc2C(=O)O)c(O)c1	5	0	13	-8	17*	6.4*	-1	-2	MsrA conf=5.8*
c1ccc2c(c1)[nH]c1c(N3CCOCC3)ncnc12	37	-1	-1	-6	4	1	.	.
